We go through one compound from ChEMBL document CHEMBL4414601 (J Med Chem, 2019).

Series [1] can be described thus: Lipophilicity, LogD of compound by reverse phase HPLC analysis.
Series [2] in a line: Aqueous solubility of compound. To be noted: buffer.
Series [3] can be described thus: Clearance in mouse liver microsomes at 0.5 uM measured up to 45 mins in presence of NADPH by HPLC-MS/MS analysis. The class given is ADME, Microsome.
Series [4] in a line: Clearance in rat liver microsomes at 0.5 uM measured up to 45 mins in presence of NADPH by HPLC-MS/MS analysis. The class given is ADME, Microsome.
The nature of series [5]: Clearance in human liver microsomes at 0.5 uM measured up to 45 mins in presence of NADPH by HPLC-MS/MS analysis. The class given is ADME, Microsome.
The subject of series [6] is Plasmodium falciparum. In words: Antiplasmodial activity against […] of Plasmodium falciparum NF54 assessed as reduction in male gametocytes activation preincubated for 48 hrs followed by gametocytes activation and measured after 24 hrs by fluorescence based automated inverted microscopic analysis. The series is classed as functional, organism-based. The method in brief: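 Gametocyte activation was triggered by reduced temperature and ookinete medium containing xanthurenic acid. Male exflagellation centres were detected from a 10-frame video, scoring pixel changes caused by flagellar movement shifting surrounding cells.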

Series [7] concerns the target Beta-2 adrenergic receptor (Homo sapiens, UniProt P07550). In words: Agonist activity at human beta2 adrenoceptor.
Series [8] concerns the target T1, Nuclear receptor subfamily 1 group I member 2 (Homo sapiens, UniProt O75469).
T1 sequence (O75469 whole entry): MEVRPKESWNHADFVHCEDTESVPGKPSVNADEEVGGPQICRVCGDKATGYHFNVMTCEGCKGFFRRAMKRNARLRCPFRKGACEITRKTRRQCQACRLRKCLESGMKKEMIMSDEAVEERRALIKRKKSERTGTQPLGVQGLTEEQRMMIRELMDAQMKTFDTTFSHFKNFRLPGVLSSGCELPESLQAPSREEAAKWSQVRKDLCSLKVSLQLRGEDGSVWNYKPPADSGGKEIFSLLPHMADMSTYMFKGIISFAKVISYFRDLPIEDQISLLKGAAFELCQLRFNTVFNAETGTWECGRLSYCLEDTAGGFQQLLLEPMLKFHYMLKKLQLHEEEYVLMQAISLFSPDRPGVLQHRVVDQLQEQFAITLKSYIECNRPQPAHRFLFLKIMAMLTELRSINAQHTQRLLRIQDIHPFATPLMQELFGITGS
In words: Agonist activity at human PXR.

Series [9] concerns the target T2, Aryl hydrocarbon receptor (Homo sapiens, UniProt P35869).
T2 sequence (P35869 whole entry): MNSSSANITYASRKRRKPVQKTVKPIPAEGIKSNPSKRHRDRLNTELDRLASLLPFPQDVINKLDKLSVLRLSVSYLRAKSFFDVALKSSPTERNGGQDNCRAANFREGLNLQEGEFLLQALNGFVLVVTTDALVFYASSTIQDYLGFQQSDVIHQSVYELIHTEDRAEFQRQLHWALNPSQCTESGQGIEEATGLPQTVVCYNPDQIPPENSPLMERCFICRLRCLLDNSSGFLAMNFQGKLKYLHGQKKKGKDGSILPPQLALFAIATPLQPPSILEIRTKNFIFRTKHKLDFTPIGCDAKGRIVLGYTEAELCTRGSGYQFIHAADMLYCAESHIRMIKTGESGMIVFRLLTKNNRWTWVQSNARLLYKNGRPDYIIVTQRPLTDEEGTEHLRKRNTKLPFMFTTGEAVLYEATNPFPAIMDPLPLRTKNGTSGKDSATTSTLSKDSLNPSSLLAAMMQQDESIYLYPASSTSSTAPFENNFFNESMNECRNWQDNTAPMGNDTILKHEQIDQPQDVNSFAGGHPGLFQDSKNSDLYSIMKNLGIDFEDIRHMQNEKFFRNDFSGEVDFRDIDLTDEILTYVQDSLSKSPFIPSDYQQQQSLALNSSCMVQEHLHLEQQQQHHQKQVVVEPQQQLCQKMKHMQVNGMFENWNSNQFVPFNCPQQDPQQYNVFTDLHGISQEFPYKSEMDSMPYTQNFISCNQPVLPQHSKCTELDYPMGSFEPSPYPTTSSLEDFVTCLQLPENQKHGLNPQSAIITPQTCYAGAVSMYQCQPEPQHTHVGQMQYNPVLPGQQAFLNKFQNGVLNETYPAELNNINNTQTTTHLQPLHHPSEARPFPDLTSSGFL
In words: Agonist activity at human aryl hydrocarbon receptor.

For another series, the target named is Acetylcholinesterase (Homo sapiens, UniProt P22303). In words: Inhibition of AChE (unknown origin).
Series [10] addresses Voltage-dependent L-type calcium channel subunit alpha-1C (Homo sapiens, UniProt Q13936). In words: Inhibition of human L-type CaV1.2.
In series [11] the test system is Plasmodium falciparum. In words: Antiplasmodial activity against Plasmodium falciparum 3D7A harboring with PKG T618Q mutant asexual erythrocytic stage assessed as reduction in [3H]hypoxanthine incorporation preincubated for 48 hrs followed by [3H]hypoxanthine addition and measured after 24 hrs by microbeta scintillation counting method. The class given is functional, organism-based.

Series [12] concerns the target T3, Calcium-dependent protein kinase 4 (Plasmodium falciparum (isolate 3D7), UniProt Q8IBS5).
T3 sequence (Q8IBS5 whole entry): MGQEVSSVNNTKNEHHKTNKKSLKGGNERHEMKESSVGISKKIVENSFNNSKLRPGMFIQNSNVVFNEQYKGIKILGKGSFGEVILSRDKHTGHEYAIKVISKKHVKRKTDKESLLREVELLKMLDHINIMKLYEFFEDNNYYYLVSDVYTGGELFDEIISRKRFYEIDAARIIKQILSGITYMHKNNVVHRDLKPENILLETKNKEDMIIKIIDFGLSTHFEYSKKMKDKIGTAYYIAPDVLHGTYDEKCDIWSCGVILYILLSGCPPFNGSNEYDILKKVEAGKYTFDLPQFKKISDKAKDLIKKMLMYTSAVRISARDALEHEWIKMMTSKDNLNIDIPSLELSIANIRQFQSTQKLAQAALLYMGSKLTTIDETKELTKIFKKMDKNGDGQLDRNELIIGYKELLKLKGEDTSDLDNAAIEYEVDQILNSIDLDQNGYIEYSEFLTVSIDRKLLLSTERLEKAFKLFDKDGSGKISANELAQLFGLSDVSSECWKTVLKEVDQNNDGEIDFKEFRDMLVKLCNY
In words: Binding affinity to CDPK4 in Plasmodium falciparum 3D7 blood stage extract incubated for 1 hr by kinobeads based pull down assay. To be noted: read-out: Kd(app). The method in brief: (§1)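 Chemoproteomic competition used kinobeads or Sepharose beads derivatized with ligand at 1 mM. Free compound was tested at six concentrations between 0.08 and 20 μM, in two independent experiments. Proteins were SP3-digested, TMT 10-plex labelled and measured by LC-MS/MS. IC50s came from competition curves, and apparent Kd was corrected for protein depletion by the beads.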

For series [13], the target named is T3, Calcium-dependent protein kinase 4. In words: Binding affinity to CDPK4 in Plasmodium falciparum 3D7 blood stage extract incubated for 1 hr in presence of ATP-competitive kinase inhibitor by kinobeads based pull down assay. The following applies: read-out: Kd(app). In a few lines: as §1
Series [14] is described as follows: Binding affinity to zinc finger (CCCH type) protein in Plasmodium falciparum 3D7 blood stage extract incubated for 1 hr by kinobeads based pull down assay. The following applies: read-out: Kd(app).
Series [15] can be described thus: Binding affinity to GSK3 in Plasmodium falciparum 3D7 blood stage extract incubated for 1 hr in presence of ATP-competitive kinase inhibitor by kinobeads based pull down assay. The following applies: read-out: Kd(app). The method in brief:
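The free compound competed over six concentrations from 0.08 to 20 μM. Proteins were digested by a modified SP3 protocol, labelled with TMT 10-plex and quantified by LC-MS/MS. Apparent Kd was derived from IC50 corrected for bead depletion. Two independent experiments were run.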

Values after ≈ are worked out from the molar mass of the structure shown.

Sequence of Acetylcholinesterase (P22303 whole entry): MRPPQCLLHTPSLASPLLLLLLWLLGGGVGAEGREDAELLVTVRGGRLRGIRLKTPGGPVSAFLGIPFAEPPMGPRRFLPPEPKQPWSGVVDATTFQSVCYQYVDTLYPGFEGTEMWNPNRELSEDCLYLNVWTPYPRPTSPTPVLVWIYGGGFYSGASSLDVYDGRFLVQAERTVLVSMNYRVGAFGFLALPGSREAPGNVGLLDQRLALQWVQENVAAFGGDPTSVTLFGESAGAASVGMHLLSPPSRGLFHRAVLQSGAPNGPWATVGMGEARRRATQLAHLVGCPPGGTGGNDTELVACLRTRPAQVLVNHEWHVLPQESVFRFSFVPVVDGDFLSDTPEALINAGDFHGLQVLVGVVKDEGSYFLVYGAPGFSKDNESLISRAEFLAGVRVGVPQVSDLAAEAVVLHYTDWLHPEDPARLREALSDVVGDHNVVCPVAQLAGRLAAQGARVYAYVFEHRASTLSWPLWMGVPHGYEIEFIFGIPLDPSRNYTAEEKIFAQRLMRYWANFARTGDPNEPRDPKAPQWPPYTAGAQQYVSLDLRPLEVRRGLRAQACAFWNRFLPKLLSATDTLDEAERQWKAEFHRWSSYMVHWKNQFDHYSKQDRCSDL
Sequence of Voltage-dependent L-type calcium channel subunit alpha-1C (Q13936 whole entry): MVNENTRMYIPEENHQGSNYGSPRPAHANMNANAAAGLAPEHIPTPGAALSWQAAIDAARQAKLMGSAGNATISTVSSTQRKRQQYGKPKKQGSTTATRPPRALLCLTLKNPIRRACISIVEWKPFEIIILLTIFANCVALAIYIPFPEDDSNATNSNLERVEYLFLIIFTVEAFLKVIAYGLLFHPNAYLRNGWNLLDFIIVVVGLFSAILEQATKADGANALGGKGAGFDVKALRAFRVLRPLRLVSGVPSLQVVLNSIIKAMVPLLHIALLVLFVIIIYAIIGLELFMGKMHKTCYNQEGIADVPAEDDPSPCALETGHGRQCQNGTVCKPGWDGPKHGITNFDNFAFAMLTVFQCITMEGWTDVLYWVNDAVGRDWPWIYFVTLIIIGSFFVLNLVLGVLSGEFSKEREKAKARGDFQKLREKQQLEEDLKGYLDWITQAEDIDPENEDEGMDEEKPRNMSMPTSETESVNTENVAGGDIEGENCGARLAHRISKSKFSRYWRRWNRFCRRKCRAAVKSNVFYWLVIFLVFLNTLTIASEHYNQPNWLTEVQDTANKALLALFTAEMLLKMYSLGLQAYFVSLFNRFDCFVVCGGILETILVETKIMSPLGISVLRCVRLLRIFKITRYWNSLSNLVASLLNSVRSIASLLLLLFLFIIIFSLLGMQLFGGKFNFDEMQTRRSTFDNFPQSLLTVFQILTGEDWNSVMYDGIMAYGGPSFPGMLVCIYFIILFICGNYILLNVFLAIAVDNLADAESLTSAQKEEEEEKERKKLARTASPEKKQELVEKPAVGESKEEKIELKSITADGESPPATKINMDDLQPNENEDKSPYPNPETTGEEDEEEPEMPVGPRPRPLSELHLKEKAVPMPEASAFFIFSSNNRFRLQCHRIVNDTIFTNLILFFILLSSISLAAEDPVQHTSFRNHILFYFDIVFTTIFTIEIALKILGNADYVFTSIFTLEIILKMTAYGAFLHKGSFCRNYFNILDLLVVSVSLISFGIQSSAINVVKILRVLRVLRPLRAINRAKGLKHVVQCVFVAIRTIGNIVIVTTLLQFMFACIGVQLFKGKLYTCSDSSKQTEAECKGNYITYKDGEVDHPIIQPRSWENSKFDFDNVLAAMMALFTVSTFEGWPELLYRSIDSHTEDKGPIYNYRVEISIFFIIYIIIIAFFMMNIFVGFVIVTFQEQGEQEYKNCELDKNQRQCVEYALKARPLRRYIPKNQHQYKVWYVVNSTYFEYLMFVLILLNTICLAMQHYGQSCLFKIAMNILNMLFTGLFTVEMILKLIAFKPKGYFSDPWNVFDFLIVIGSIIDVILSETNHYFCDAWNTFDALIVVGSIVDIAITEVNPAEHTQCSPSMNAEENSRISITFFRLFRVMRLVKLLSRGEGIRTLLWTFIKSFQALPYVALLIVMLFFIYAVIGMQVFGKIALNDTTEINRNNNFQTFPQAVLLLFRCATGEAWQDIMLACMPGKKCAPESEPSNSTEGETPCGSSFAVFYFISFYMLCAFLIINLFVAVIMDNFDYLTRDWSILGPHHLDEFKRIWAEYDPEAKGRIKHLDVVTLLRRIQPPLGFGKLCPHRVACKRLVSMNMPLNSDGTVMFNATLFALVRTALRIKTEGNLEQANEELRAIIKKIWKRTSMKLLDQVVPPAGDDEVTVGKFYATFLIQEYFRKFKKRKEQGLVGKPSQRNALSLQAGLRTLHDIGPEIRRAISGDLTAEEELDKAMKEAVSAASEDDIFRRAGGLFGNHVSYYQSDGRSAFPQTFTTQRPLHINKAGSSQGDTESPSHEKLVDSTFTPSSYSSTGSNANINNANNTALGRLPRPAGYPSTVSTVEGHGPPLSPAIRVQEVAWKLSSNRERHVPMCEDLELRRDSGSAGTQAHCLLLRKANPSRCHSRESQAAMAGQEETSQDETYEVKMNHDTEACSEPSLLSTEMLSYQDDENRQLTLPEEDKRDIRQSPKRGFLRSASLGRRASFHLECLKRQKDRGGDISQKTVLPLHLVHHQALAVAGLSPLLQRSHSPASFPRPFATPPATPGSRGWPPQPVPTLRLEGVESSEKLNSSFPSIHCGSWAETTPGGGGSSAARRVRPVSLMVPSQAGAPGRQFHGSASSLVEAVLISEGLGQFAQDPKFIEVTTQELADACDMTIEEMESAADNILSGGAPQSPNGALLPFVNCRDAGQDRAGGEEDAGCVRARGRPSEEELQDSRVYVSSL
Sequence of Beta-2 adrenergic receptor (P07550 whole entry): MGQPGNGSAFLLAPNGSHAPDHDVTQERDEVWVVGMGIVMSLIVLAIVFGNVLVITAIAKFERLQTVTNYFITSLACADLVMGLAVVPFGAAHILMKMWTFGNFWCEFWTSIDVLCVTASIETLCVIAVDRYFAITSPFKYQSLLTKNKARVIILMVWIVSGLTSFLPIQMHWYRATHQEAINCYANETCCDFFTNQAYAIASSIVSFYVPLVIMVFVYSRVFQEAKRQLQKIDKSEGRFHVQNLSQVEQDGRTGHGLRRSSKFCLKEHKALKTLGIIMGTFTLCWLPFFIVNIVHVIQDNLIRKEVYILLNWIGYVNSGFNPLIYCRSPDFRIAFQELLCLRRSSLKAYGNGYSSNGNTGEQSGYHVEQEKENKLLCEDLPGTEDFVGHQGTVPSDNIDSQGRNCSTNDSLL

In the case of `Cc1cc(Nc2nccc(-c3sc(C4CCNCC4)nc3-c3ccc(F)cc3)n2)ccn1`, the chromatographic logD in series [1] was 2.54. In series [2], this compound returned a solubility of 410 µM (≈ 183 µg/mL). In addition, the figures for the CLH in series [3], in series [4] and in [5] were 1.62 mL/min/g, 0.87 mL/min/g and 0.96 mL/min/g, respectively. Moreover, the EC50 is 300 nM in the series on Plasmodium falciparum [6]; over 100000 nM in series [7]; over 50000 nM in series [8]; over 50000 nM in series [9]; 150 nM in the series on Plasmodium falciparum [11]. The IC50 is 400 nM against Acetylcholinesterase and over 30000 nM in [10]. Further, the Kd in series [12] amounted to 50 nM; in [13], 50 nM; in series [14], 3900 nM; in [15] it was 90 nM.
